Values after ≈ are worked out from the molar mass of the structure shown. Active and inactive are the calls of the source. The calls are words filed in the database; no cut-off is given here.
How the values were obtained:
[1] = molecular target: alpha-glucosidase (Saccharomyces cerevisiae); assay: Inhibition of alpha-glucosidase (Saccharomyces cerevisiae) using 4-nitrophenyl alpha-D-glucopyranoside as substrate after 10 mins
[2] = molecular target: Alpha-amylase (Sus scrofa); assay: Inhibition of alpha-amylase (hog pancreas) using starch as substrate preincubated for 10 mins followed by substrate addition measured after 10 mins by dinitrosalicylic acid color reagent based assay
Escherichia coli = assay: Antibacterial activity against Escherichia coli isolate MB 123 after 24 hrs by microdilution assay; type: functional
Summary of the method: (§1)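 Clinical isolates from various clinical specimens, identified by standard procedures and kept in a hospital microbiology laboratory collection. The MIC was read by broth microdilution, following a method described in earlier work.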

Enterococcus faecalis [3] = assay: Antibacterial activity against vancomycin-resistant Enterococcus faecalis isolate MB 51 after 24 hrs by microdilution assay; type: functional; conditions: isolate MB 51, 24 h
Summary of the method: as §1

Enterococcus faecalis [4] = assay: Antibacterial activity against vancomycin-resistant Enterococcus faecalis isolate MB 49 after 24 hrs by microdilution assay; type: functional; conditions: isolate MB 49, 24 h
Summary of the method: as §1

Enterococcus faecium [5] = assay: Antibacterial activity against vancomycin-resistant Enterococcus faecium isolate MB 23 after 24 hrs by microdilution assay; type: functional; conditions: isolate MB 23, 24 h
Summary of the method: as §1

Klebsiella pneumoniae = assay: Antibacterial activity against Klebsiella pneumoniae isolate MB 11 after 24 hrs by microdilution assay; type: functional
Summary of the method: as §1

Nakaseomyces glabratus = assay: Antifungal activity against Candida glabrata isolate MB 8 after 48 hrs by microdilution assay; type: functional
Summary of the method: as §1

[6] = tested on: Staphylococcus epidermidis; assay: Antibacterial activity against methicillin-resistant Staphylococcus epidermidis isolate MB 20 after 24 hrs by microdilution assay; type: functional; conditions: isolate MB 20, 24 h
Summary of the method: as §1

Enterococcus faecium [7] = assay: Antibacterial activity against Enterococcus faecium isolate MB 55 after 24 hrs by microdilution assay; type: functional; conditions: isolate MB 55, 24 h
Summary of the method: as §1

Staphylococcus aureus [8] = assay: Antibacterial activity against methicillin-resistant Staphylococcus aureus isolate MB 9 after 24 hrs by microdilution assay; type: functional; conditions: isolate MB 9, 24 h
Summary of the method: as §1

[9] = tested on: Staphylococcus epidermidis; assay: Antibacterial activity against methicillin-resistant Staphylococcus epidermidis isolate MB 64 after 24 hrs by microdilution assay; type: functional; conditions: isolate MB 64, 24 h
Summary of the method: as §1

[10] = tested on: Staphylococcus epidermidis; assay: Antibacterial activity against methicillin-resistant Staphylococcus epidermidis isolate MB 26 after 24 hrs by microdilution assay; type: functional; conditions: isolate MB 26, 24 h
Summary of the method: as §1

[11] = tested on: Staphylococcus epidermidis; assay: Antibacterial activity against methicillin-sensitive Staphylococcus epidermidis isolate MB 65 after 24 hrs by microdilution assay; type: functional; conditions: isolate MB 65, 24 h
Summary of the method: (§2)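 Clinical isolates from a hospital microbiology collection, identified by standard procedures; MICs by broth microdilution.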

Staphylococcus aureus [12] = assay: Antibacterial activity against methicillin-resistant Staphylococcus aureus isolate MB 18 after 24 hrs by microdilution assay; type: functional; conditions: isolate MB 18, 24 h
Summary of the method: as §1

Enterococcus faecium [13] = assay: Antibacterial activity against vancomycin-resistant Enterococcus faecium isolate MB 2 after 24 hrs by microdilution assay; type: functional; conditions: isolate MB 2, 24 h
Summary of the method: as §1

Staphylococcus aureus [14] = assay: Antibacterial activity against methicillin-sensitive Staphylococcus aureus isolate MB 21 after 24 hrs by microdilution assay; type: functional; conditions: isolate MB 21, 24 h
Summary of the method: as §2

Moraxella catarrhalis = assay: Antibacterial activity against Moraxella catarrhalis isolate MB 15 after 24 hrs by microdilution assay; type: functional
Summary of the method: as §1

Enterococcus faecium [15] = assay: Antibacterial activity against vancomycin-resistant Enterococcus faecium isolate MB 50 after 24 hrs by microdilution assay; type: functional; conditions: isolate MB 50, 24 h
Summary of the method: as §1

Enterococcus faecalis [16] = assay: Antibacterial activity against vancomycin-resistant Enterococcus faecalis isolate MB 1 after 24 hrs by microdilution assay; type: functional; conditions: isolate MB 1, 24 h
Summary of the method: as §1

Proteus mirabilis = assay: Antibacterial activity against Proteus mirabilis isolate MB 14 after 24 hrs by microdilution assay; type: functional
Summary of the method: as §1

Candida albicans = assay: Antifungal activity against Candida albicans isolate MB 31 after 48 hrs by microdilution assay; type: functional
Summary of the method: as §1

Staphylococcus aureus [17] = assay: Antibacterial activity against methicillin-resistant Staphylococcus aureus isolate MB 10 after 24 hrs by microdilution assay; type: functional; conditions: isolate MB 10, 24 h
Summary of the method: as §1

Enterococcus faecalis [18] = assay: Antibacterial activity against Enterococcus faecalis isolate MB 3 after 24 hrs by microdilution assay; type: functional; conditions: isolate MB 3, 24 h
Summary of the method: as §2

| SMILES | Activity (Escherichia coli) | MIC (Enterococcus faecalis [3]) | MIC (Enterococcus faecalis [4]) | MIC (Enterococcus faecium [5]) | Activity (Klebsiella pneumoniae) | Activity (Nakaseomyces glabratus) | MIC [6] [µg/mL] | MIC (Enterococcus faecium [7]) | MIC (Staphylococcus aureus [8]) [µg/mL] | MIC [9] [µg/mL] | MIC [10] [µg/mL] | MIC [11] [µg/mL] | MIC (Staphylococcus aureus [12]) [µg/mL] | MIC (Enterococcus faecium [13]) [µM] | MIC (Staphylococcus aureus [14]) [µg/mL] | Activity (Moraxella catarrhalis) | MIC (Enterococcus faecium [15]) | MIC (Enterococcus faecalis [16]) | Activity (Proteus mirabilis) | Activity (Candida albicans) | further results |
| --- | --- | --- | --- | --- | --- | --- | --- | --- | --- | --- | --- | --- | --- | --- | --- | --- | --- | --- | --- | --- | --- |
| C[C@]12C[C@H](c3ccoc3)OC(=O)[C@@]1(O)[C@@H](O)C[C@@]13COC(=O)C1=CC[C@@H](O)[C@@H]32 | – | – | – | – | – | – | – | – | – | – | – | – | – | – | – | – | – | – | – | – | IC50 [1]: 113.2 µg/mL (≈ 290 µM); IC50 [2]: 238.1 µg/mL (≈ 610 µM) |
| C[C@]12C[C@H](c3ccoc3)OC(=O)[C@]1(O)[C@H](O)C[C@@]13COC(=O)C1=CCC[C@@H]32 | inactive | 85.5 µM | 171 µM | 342 µM | inactive | inactive | > 128 | 342 µM | > 128 | > 128 | > 128 | > 128 | > 128 | 171 (≈ 64.1 µg/mL) | > 128 | inactive | 171 µM | 171 µM | inactive | inactive | MIC (Staphylococcus aureus [17]): > 128 µg/mL; MIC (Enterococcus faecalis [18]): 342 µM |
| O=C1OCC=C1[C@H]1CCc2ccc3c(c2C1)[C@H](c1ccoc1)OC3=O | inactive | > 128 µg/mL | > 128 µg/mL | 381 µM | inactive | inactive | > 128 | 381 µM | > 128 | > 128 | > 128 | > 128 | > 128 | 381 (≈ 128 µg/mL) | > 128 | inactive | 381 µM | > 128 µg/mL | inactive | inactive | MIC (Staphylococcus aureus [17]): > 128 µg/mL; MIC (Enterococcus faecalis [18]): > 128 µg/mL |
| CC(=O)O[C@H](C[C@@]1(C)[C@H](C)[C@H](O[C@@H]2O[C@H](CO)[C@@H](O)C(=O)[C@H]2O)C[C@@]23COC(=O)C2=CCC[C@@H]31)c1ccoc1 | inactive | 117 µM | 234 µM | > 128 µg/mL | inactive | inactive | > 128 | > 128 µg/mL | > 128 | > 128 | > 128 | > 128 | > 128 | 234 (≈ 128 µg/mL) | > 128 | inactive | 234 µM | 234 µM | inactive | inactive | MIC (Staphylococcus aureus [17]): > 128 µg/mL; MIC (Enterococcus faecalis [18]): 117 µM |
| C[C@]12C[C@H](c3ccoc3)OC(=O)[C@@]1(O)[C@H](O)C[C@@]13COC(=O)C1=CCC[C@@H]32 | inactive | > 128 µg/mL | > 128 µg/mL | 342 µM | inactive | inactive | > 128 | 342 µM | > 128 | > 128 | > 128 | > 128 | > 128 | 342 (≈ 128 µg/mL) | > 128 | inactive | > 128 µg/mL | > 128 µg/mL | inactive | inactive | MIC (Staphylococcus aureus [17]): > 128 µg/mL; MIC (Enterococcus faecalis [18]): > 128 µg/mL |
| C[C@@]12/C=C/C=C\C3=C(COC3=O)C[C@@H](O)[C@H]1C(=O)O[C@@H](c1ccoc1)C2 | inactive | 89.9 µM | 180 µM | 180 µM | inactive | inactive | > 128 | 89.9 µM | > 128 | > 128 | > 128 | > 128 | > 128 | 89.9 (≈ 32 µg/mL) | > 128 | inactive | 180 µM | 180 µM | inactive | inactive | MIC (Staphylococcus aureus [17]): > 128 µg/mL; MIC (Enterococcus faecalis [18]): 89.9 µM |
| C[C@]12C[C@H](c3ccoc3)OC(=O)[C@@H]1[C@H](O)C[C@]13COC(=O)C1=CC=C[C@@H]32 | inactive | > 128 µg/mL | > 128 µg/mL | > 128 µg/mL | inactive | inactive | > 128 | > 128 µg/mL | > 128 | > 128 | > 128 | > 128 | > 128 | 359 (≈ 128 µg/mL) | > 128 | inactive | 359 µM | > 128 µg/mL | inactive | inactive | MIC (Staphylococcus aureus [17]): > 128 µg/mL; MIC (Enterococcus faecalis [18]): > 128 µg/mL |
| C[C@]12C[C@H](c3ccoc3)OC(=O)[C@@H]1[C@H](O)C[C@@]13COC(=O)C1=CC=C[C@H]32 | – | – | – | – | – | – | – | – | – | – | – | – | – | – | – | – | – | – | – | – | IC50 [2]: 53.5 µg/mL (≈ 150 µM) |
| CC(C)c1cc2c(c(O)c1O)[C@@]13CCCC(C)(C)[C@@H]1[C@H](OC3=O)C2=O | inactive | 93 µM | 186 µM | 93 µM | inactive | inactive | > 128 | 186 µM | > 128 | > 128 | > 128 | > 128 | > 128 | 186 (≈ 64.1 µg/mL) | > 128 | inactive | 93 µM | 186 µM | inactive | inactive | MIC (Staphylococcus aureus [17]): > 128 µg/mL; MIC (Enterococcus faecalis [18]): 93 µM |

— ChEMBL document CHEMBL4014269, “Antibacterial and Hypoglycemic Diterpenoids from Salvia chamaedryoides” (J Nat Prod, 2017)
